# Data: ChEMBL document CHEMBL1149900, “ent-Labdane diterpenoid lactone stereoisomers from Andrographis paniculata” (2008)
# Tested on: HL-60
# Assay: Antiproliferative activity against human HL60 cells by trypan blue assay
# Format: functional
# Method in brief: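 HL-60 cells seeded at 1 × 10^5 cells/mL, exposed to test compound at 5, 10, 20, 40 or 60 µM for 3 days. Viable growth scored by trypan blue staining, with total cells counted on a hemocytometer. GI50 taken as the concentration halving cell growth. Reported as mean ± SD of three independent experiments, with adriamycin as positive control.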
row,SMILES,GI50
1,C=C1CC[C@@H]2[C@](C)(CO)[C@H](O)CC[C@@]2(C)[C@@H]1/C=C/C1=CCOC1=O,25.6 µM
2,C=C1[C@H](O)C[C@@H]2[C@](C)(CO)[C@H](O)CC[C@@]2(C)[C@@H]1CCC1=CCOC1=O,22.5 µM
3,C=C1CC[C@@H]2[C@](C)(CO)[C@H](O)CC[C@@]2(C)[C@@H]1C[C@@H](O)[C@H]1C(=O)OC[C@H]1O,26.6 µM
4,C=C1CC[C@@H]2[C@](C)(CO)[C@H](O)CC[C@@]2(C)[C@@H]1/C=C/C1=CC(OC)OC1=O (some centres undefined),26.4 µM
5,C=C1CC[C@@H]2[C@](C)(CO)CCC[C@@]2(C)[C@@H]1CC/C(=C/CO)CO,20.4 µM
6,C=C1CC[C@@H]2[C@](C)(CO)[C@H](O)CC[C@@]2(C)[C@@H]1/C=C/C(=O)O,28.8 µM
7,C=C1CC[C@@H]2[C@](C)(CO)[C@H](O)CC[C@@]2(C)[C@@H]1CC/C(=C/CO)C(=O)O,22.4 µM
8,C=C1CC[C@H]2[C@@](C)(CCC(=O)[C@@]2(C)CO)[C@@H]1CCC1=CCOC1=O,22.8 µM
9,C=C1CC[C@@H]2[C@](C)(CO)CCC[C@@]2(C)[C@@H]1CCC1=CCOC1=O [ANDROGRAPANIN],20 µM
10,C=C1CC[C@@H]2[C@](C)(CO)[C@H](O)CC[C@@]2(C)[C@@H]1C/C=C1/C(=O)OC[C@H]1O [ANDROGRAPHOLIDE],9.33 µM
11,C=C1CC[C@@H]2[C@](C)(CO)[C@H](O)CC[C@@]2(C)[C@@H]1CCC1=CCOC1=O [DEOXYANDROGRAPHOLIDE],25.5 µM
12,COc1cccc2c1C(=O)c1c(O)c3c(c(O)c1C2=O)C[C@@](O)(C(=O)CO)C[C@@H]3O[C@H]1C[C@H](N)[C@H](O)[C@H](C)O1 [DOXORUBICIN],0.018 µM

# More lines, in order of falling GI50, values ahead:
row,GI50,SMILES
1,28.8 µM,C=C1CC[C@@H]2[C@](C)(CO[C@@H]3O[C@H](CO)[C@@H](O)[C@H](O)[C@H]3O)[C@H](O)CC[C@@]2(C)[C@@H]1C/C=C1/C(=O)OC[C@H]1O [ANDROGRAPHISIDE]
2,26.7 µM,C=C1CC[C@@H]2[C@](C)(CO[C@@H]3O[C@H](CO)[C@@H](O)[C@H](O)[C@H]3O)CCC[C@@]2(C)[C@@H]1CCC1=CCOC1=O [NEOANDROGRAPHOLIDE]
3,25.2 µM,C=C1[C@@H](CCC2=CCOC2=O)[C@]2(C)CC[C@@H](O)[C@@](C)(CO)[C@H]2C[C@@H]1O
4,24.9 µM,C=C1CC[C@@H]2[C@](C)(CO)[C@H](O)CC[C@@]2(C)[C@@H]1CCO
5,24.4 µM,C=C1CC[C@@H]2[C@](C)(CO)[C@H](O)CC[C@@]2(C)[C@@H]1C[C@H](O)[C@@H]1C(=O)OC[C@H]1O
6,19.2 µM,C=C1CC[C@H]2[C@@](C)(CCC(=O)[C@@]2(C)CO)[C@@H]1/C=C/C1=CCOC1=O
7,6.3 µM,C=C1CC[C@@H]2[C@](C)(CO)[C@H](O)CC[C@@]2(C)[C@@H]1C/C=C1\C(=O)OC[C@H]1O
